Our source for the IC50, logP and inhibition values is ChEMBL document CHEMBL5352462, “Resveratrol derivatives: Synthesis and their biological activities” (Eur J Med Chem, 2023).

For one data set, the system named is HT-29. Kind of data set: Cytotoxicity against human HT-29 cells incubated for 24 hrs by MTT assay. The format is functional, cell-based. To be noted: HT-29, 24 h. The gist of the method:
(§1)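 Cells plated at 1.5 × 10⁵ per well, allowed to adhere overnight, medium refreshed, then treated at 10, 50 and 100 μM for 24 h; DMSO vehicle controls (<0.1%). Medium replaced after 72 h. MTT at 5 mg/mL in PBS added, 3 h at 37 °C in 5% CO₂; formazan dissolved in DMSO, absorbance read at 550 nm. IC50 from dose-response curves, mean ± SE of three independent experiments.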
Background: Formazan colour is commonly taken as a measure of viable cells.

Data set [1] in a line: Lipophilicity, logP of compound. Conditions: octanol/water. The format is physicochemical. Summed up: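 Log P calculated in silico, not measured experimentally.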
Data set [2] relates to HCT cell line. Kind of data set: Cytotoxicity against HCT cell expressing KRAS assessed as growth inhibition by measuring synthetic lethality at 0.2 uM relative to control. The format is functional. To be noted: Homo sapiens.
In data set [3] the test system is HCT cell line. Kind of data set: Cytotoxicity against HCT cell expressing KRAS assessed as growth inhibition by measuring synthetic lethality at 2 uM relative to control. Conditions: Homo sapiens. The format is functional.
Data set [4] has as its system HCT cell line. The experiment in a line: Cytotoxicity against HCT cell expressing KRAS assessed as growth inhibition by measuring synthetic lethality at 20 uM relative to control. The format is functional. To be noted: Homo sapiens.
In the next data set the test system is RKO. The experiment in a line: Cytotoxicity against human RKO cell expressing KRAS assessed as growth inhibition by measuring synthetic lethality at 0.2 uM relative to control. The format is functional.
Data set [5] deals with HCT-116. The experiment in a line: Cytotoxicity against HCT-116 cell expressing KRAS assessed as growth inhibition by measuring synthetic lethality at 2 uM relative to control. Conditions: Homo sapiens. The format is functional.
Data set [6] has as its system HCT-116. Kind of data set: Cytotoxicity against HCT-116 cell expressing KRAS assessed as growth inhibition by measuring synthetic lethality at 20 uM relative to control. The format is functional. To be noted: Homo sapiens.
For data set [7], the system named is COLO 320. Kind of data set: Cytotoxicity against human COLO 320 cell expressing KRAS assessed as growth inhibition by measuring synthetic lethality at 0.2 uM relative to control. The format is functional.
Data set [8] concerns COLO 320. Kind of data set: Cytotoxicity against human COLO 320 cell expressing KRAS assessed as growth inhibition by measuring synthetic lethality at 2 uM relative to control. The format is functional.
Data set [9] has as its system COLO 320. Kind of data set: Cytotoxicity against human COLO 320 cell expressing KRAS assessed as growth inhibition by measuring synthetic lethality at 20 uM relative to control. The format is functional.
The test system of data set [10] is SNU-C1. The experiment in a line: Cytotoxicity against human SNU-C1 cell expressing KRAS assessed as growth inhibition by measuring synthetic lethality at 0.2 uM relative to control. The format is functional.
Data set [11] concerns SNU-C1. Kind of data set: Cytotoxicity against human SNU-C1 cell expressing KRAS assessed as growth inhibition by measuring synthetic lethality at 2 uM relative to control. The format is functional.
Data set [12] concerns SNU-C1. Kind of data set: Cytotoxicity against human SNU-C1 cell expressing KRAS assessed as growth inhibition by measuring synthetic lethality at 20 uM relative to control. The format is functional.
Data set [13] has as its target Microtubule-associated protein tau (Homo sapiens) (UniProt P10636). Kind of data set: Inhibition of Tau in human Huh-7 cells at 40 uM relative to control. The format is cell-based.
Another data set has as its system MIA PaCa-2. The experiment in a line: Cytotoxicity against human MIA PaCa-2 cells incubated for 24 hrs by MTT assay. Conditions: MIA PaCa-2, 24 h. The format is functional, cell-based. Summed up:
as §1

For data set [14], the target named is Calcitonin gene-related peptide type 1 receptor (Homo sapiens) (UniProt Q16602). The experiment in a line: Inhibition of human CGRP1 at 30 uM relative to control.
Sequence of Calcitonin gene-related peptide type 1 receptor (Homo sapiens) (Q16602 whole entry): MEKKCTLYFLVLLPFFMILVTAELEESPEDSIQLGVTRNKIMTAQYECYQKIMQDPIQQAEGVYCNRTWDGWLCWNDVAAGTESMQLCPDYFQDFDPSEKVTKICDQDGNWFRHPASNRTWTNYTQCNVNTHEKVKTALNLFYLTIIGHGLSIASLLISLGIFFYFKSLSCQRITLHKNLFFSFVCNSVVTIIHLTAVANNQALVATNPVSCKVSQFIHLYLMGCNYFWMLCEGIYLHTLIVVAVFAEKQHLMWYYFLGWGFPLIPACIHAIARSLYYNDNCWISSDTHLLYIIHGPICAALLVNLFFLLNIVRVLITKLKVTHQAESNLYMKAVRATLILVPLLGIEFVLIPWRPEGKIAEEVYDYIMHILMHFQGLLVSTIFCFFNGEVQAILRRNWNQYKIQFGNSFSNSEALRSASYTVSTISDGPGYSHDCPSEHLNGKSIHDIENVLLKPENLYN
In data set [15] the target is Calcitonin gene-related peptide type 1 receptor (Homo sapiens, UniProt O60894+Q16602). The experiment in a line: Inhibition of human CGRP1.
Sequence of Calcitonin gene-related peptide type 1 receptor (Q16602 whole entry, one chain of several): as the sequence (Q16602 whole entry) above

Some results are limits rather than exact numbers.

Sequence of Microtubule-associated protein tau (Homo sapiens) (P10636 whole entry): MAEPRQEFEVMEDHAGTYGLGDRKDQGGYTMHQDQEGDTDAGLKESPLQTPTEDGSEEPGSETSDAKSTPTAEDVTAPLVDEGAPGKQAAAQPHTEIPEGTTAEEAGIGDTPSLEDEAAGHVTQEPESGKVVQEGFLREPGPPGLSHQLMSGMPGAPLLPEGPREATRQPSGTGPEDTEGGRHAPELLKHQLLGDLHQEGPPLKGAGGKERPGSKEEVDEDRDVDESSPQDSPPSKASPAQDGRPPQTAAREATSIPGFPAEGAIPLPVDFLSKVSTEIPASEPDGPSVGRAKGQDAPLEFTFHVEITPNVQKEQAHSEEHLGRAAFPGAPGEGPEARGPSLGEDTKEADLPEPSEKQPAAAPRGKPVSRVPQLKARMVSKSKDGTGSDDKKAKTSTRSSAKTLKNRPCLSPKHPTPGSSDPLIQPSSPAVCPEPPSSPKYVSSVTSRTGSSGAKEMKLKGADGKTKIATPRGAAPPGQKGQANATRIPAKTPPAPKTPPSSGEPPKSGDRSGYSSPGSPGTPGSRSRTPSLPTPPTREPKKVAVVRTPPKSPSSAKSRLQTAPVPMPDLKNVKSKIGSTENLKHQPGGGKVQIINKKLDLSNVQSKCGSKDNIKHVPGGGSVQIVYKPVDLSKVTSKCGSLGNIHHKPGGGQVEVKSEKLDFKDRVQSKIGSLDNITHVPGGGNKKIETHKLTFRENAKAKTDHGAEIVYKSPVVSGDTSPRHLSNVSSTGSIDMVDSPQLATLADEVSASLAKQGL

On to `COc1ccc(OC)c(-c2cc3ccc(OCc4ccccc4)cc3[nH]2)c1`, for which, in the data set with HT-29, the IC50 (as a rule, the midpoint of a concentration-inhibition curve) worked out at 239 µM. Moreover, the log partition coefficient (logP) (commonly the decadic logarithm of the partition coefficient of the neutral form, usually between octanol and water) in [1] worked out at 5.15. Also, the inhibition (as a rule, the share of the control response that was lost under treatment) at 0.2 µM in the data set on HCT cell line [2] stood at 0%; in the data set with RKO, 77.3%; in the data set with COLO 320 [7], 0%; in the data set on SNU-C1 [10] it was 7.4%. Moreover, the inhibition at 2 µM in the data set on HCT cell line [3] is 6.9%; in the data set on HCT-116 [5] it was 45.6%; in the data set with COLO 320 [8], 0%; in the data set with SNU-C1 [11], 13.9%. Moreover, the inhibition at 20 µM is 48.9% in the data set on HCT cell line [4], 89.7% with HCT-116 [6], 0% with COLO 320 [9] and 44.5% in the data set with SNU-C1 [12].
For the compound `Oc1ccc(/C=C/c2cc(O)cc(O)c2)cc1` [RESVERATROL], the inhibition in data set [13] stood at 21.3%; in data set [14], 2.3%. In addition, the results for the half-maximal inhibitory concentration (IC50) in the data set with HT-29 and in the data set on MIA PaCa-2 were 78 µM and 132 µM, respectively.
For `COc1ccc(/C=C/c2cc(OC)cc(OC)c2)cc1` [TRISMETHOXYRESVERATROL], it took 35 µM to reach half-maximal inhibition with MIA PaCa-2 (IC50). Further, the log partition coefficient (logP) in data set [1] worked out at 3.85.
With `OCCOc1ccc(/C=C/c2cc(OCCO)cc(OCCO)c2)cc1`, the figures for the 50% inhibitory concentration (IC50) in the data set with HT-29 and in the data set on MIA PaCa-2 were 23 µM and 79 µM, respectively. Also, the logP in [1] amounted to 2.29.
Taken in the same sequence, the figures for `COc1ccc(/C=C/c2cc(OC)c(OC)c(OC)c2)c(OC)c1` were 12 µM, 28 µM and 3.59.
In the case of `COc1cc(OC)cc(-c2cc3ccc(O)cc3o2)c1`, in the data set on HT-29, half-maximal inhibition (IC50) was put at 19 µM. In data set [1], the log partition coefficient (logP) worked out at 2.74.
With `Oc1ccc(/C=C/c2cc(O)c(O)c(O)c2)c(O)c1`, the IC50 in the data set with HT-29 was 78 µM; in the data set on MIA PaCa-2 it was 96 µM. In [1], the logP is 2.28.
In the data set with HT-29, `Oc1cc(O)cc(-c2cc3ccc(O)cc3o2)c1` [MORACIN M] gave an IC50 of 73 µM. The same compound returned a logP in [1] of 2.21.
`COc1ccc(OC)c(-c2cc3ccc(O)cc3[nH]2)c1` displayed a 50% inhibitory concentration (IC50) with HT-29 of 10 µM. Also, the logP in [1] turned out to be 2.66. In addition, the inhibition at 0.2 µM in the data set on HCT cell line [2] amounted to 0%; in the data set with RKO it was 9.4%; in the data set on COLO 320 [7], 0%; with SNU-C1 [10], 0%. Further, the inhibition at 2 µM with HCT cell line [3], with HCT-116 [5], with COLO 320 [8] and in the data set on SNU-C1 [11] was 0% throughout. In addition, the inhibition at 20 µM stood at 6.3% in the data set with HCT cell line [4], 0% in the data set with HCT-116 [6], 55.3% with COLO 320 [9] and 30.3% with SNU-C1 [12].
In the case of `CCCCCCCCCCCC(=O)Oc1ccc(C=Cc2cc(OC(=O)CCCCCCCCCCC)cc(OC(=O)CCCCCCCCCCC)c2)cc1`, the concentration for half-maximal inhibition (IC50) in the data set on HT-29 is 134 µM; in the data set on MIA PaCa-2 it was 198 µM. Further, the logP in [1] was > 11.2.
On to `CC(C)(C)C(=O)Oc1ccc(/C=C/c2cc(OC(=O)C(C)(C)C)cc(OC(=O)C(C)(C)C)c2)cc1`, for which the values for the IC50 in the data set with HT-29 and in the data set with MIA PaCa-2 were 56 µM and 39 µM, respectively. In data set [1], this compound displayed a logP of 8.76.
Take `COc1ccc(-c2cc3cc(OC)cc(OC)c3[nH]2)cc1`: in the data set on HT-29, the half-maximal inhibitory concentration (IC50) turned out to be 211 µM. In [1], this compound returned a logP of 2.93.
As for `COc1cc(-c2cc3ccc(O)cc3o2)cc(OC)c1OC`, the inhibition was found to be 58% in data set [13] and 54.2% in [14]. Further, the figures for the IC50 (with HT-29; in [15]) were 14 µM and 2.41 µM, respectively. The logP in data set [1] was 2.61. Besides, the inhibition at 0.2 µM in the data set with HCT cell line [2] amounted to 0%; in the data set on RKO, 0%; in the data set with COLO 320 [7], 0%; with SNU-C1 [10], 8.7%. Also, the inhibition at 2 µM was found to be 0.5% in the data set on HCT cell line [3], 6.3% in the data set on HCT-116 [5], 4.4% in the data set on COLO 320 [8] and 8.7% in the data set on SNU-C1 [11]. The inhibition at 20 µM worked out at 0% with HCT cell line [4], 87.4% in the data set with HCT-116 [6], 0% in the data set with COLO 320 [9] and 14.9% with SNU-C1 [12].
Take `Oc1ccc2cc(-c3cc(O)c(O)c(O)c3)oc2c1`: the IC50 in the data set on HT-29 amounted to 56 µM; in data set [15] it was 2.77 µM. In addition, the logP in data set [1] was 1.82. In addition, the inhibition at 0.2 µM in the data set on HCT cell line [2] was determined as 15.6%; in the data set with RKO, 2.7%; in the data set with COLO 320 [7], 0%; with SNU-C1 [10], 5.8%. Also, the inhibition at 2 µM turned out to be 0.5% in the data set with HCT cell line [3], 33% in the data set on HCT-116 [5], 0% in the data set with COLO 320 [8] and 3.1% in the data set with SNU-C1 [11]. Further, the inhibition at 20 µM in the data set with HCT cell line [4] was 0%; in the data set with HCT-116 [6] it was 85.9%; in the data set with COLO 320 [9], 0%; in the data set with SNU-C1 [12], 11.2%. In data set [14], the inhibition was determined as 59.9%.
As for `COc1ccc(-c2cc3cc(C)cc(C)c3[nH]2)cc1`, in the data set on HT-29, the IC50 came to 331 µM. Also, in data set [1], the logP worked out at 4.15.
